Results taken from ChEMBL document CHEMBL1134510, “Adenosine analogues as selective inhibitors of glyceraldehyde-3-phosphate dehydrogenase of Trypanosomatidae via structure-based drug design” (J Med Chem, 2001).

Legend:
[1] = Inhibitory activity against Leishmania mexicana GAPDH; Inactive at 50 uM
[2] = In vitro inhibition of rabbit muscle GAPDH.; set-up: species or system Oryctolagus cuniculus
Outline: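 Spectrophotometric assay at 23 °C in 0.10 M triethanolamine/HCl, pH 7.5. Enzyme starts the reaction and inhibitors are in 5% DMSO-d₆. Initial rates over 0–2 min are compared with control. IC50 comes from ≥5 concentrations, or is extrapolated from ≥3 concentrations when above 50 µM.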

Trypanosoma brucei = experiment: Effective concentration required to block the growth of bloodstream Trypanosoma brucei; type: functional; settings: read-out: ED50 (the source's name)
Outline: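 Bloodstream-form strain 427 trypomastigotes grown in HMI-9 with 10% fetal bovine serum, penicillin and streptomycin at 37 °C, 5% CO2. Inoculum 5 × 10³ parasites per well, drug given in serial dilutions, triplicate wells. Growth read at 48 h with Alamar Blue, checked against hemacytometer counts. Assay run twice.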

| Compound | IC50 [1] | IC50 [2] [nM] | EC50 (Trypanosoma brucei) [nM] |
| --- | --- | --- | --- |
| O=C(CC1CCCCC1)NC[C@H]1OC(n2cnc3c(NCc4cccc5ccccc45)ncnc32)[C@H](O)[C@@H]1O (stereo partly specified) | Not Active |  |  |
| N=C(N)c1ccc(OCCCCCOc2ccc(C(=N)N)cc2)cc1 [PENTAMIDINE] |  | > 50000 | 6 |
| O=C(N[C@@H]1[C@H](O)[C@@H](CO)O[C@H]1n1cnc2c(NCc3cccc4ccccc34)ncnc21)c1ccccc1O | Not Active |  |  |
| O=C(N[C@@H]1[C@H](O)[C@@H](CO)O[C@H]1n1cnc2c(NCc3cccc4ccccc34)ncnc21)c1ccccc1Cl | Not Active |  |  |
| O=C(NC[C@H]1OC(n2cnc3c(NCc4cccc5ccccc45)ncnc32)[C@H](O)[C@@H]1O)C(c1ccccc1)c1ccccc1 (stereo partly specified) | Not Active |  |  |
